# Assay outcomes: PubChem, Broad Institute
# A selection: hits, their analogues and other compounds. The true share with any hit is near 0.98%.
# ERAP1 inh: ERAP1 (human) enzyme inhibition | Q9NZ08 | AID 652197 | 340,000 tested, 0.15% active | inhibition, % at 10.7 µM | recombinant ERAP1, Leu-AMC fluorescence, 60 min;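 active = mean replicate inhibition of at least 30%, or all replicates individually reaching that 30% level; inactive = mean below 30% and not every replicate reaching it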;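 note: 0% = neutral control wells and 100% = L-leucinethiol positive control wells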
# Target sequence (Q9NZ08 whole entry, looked up): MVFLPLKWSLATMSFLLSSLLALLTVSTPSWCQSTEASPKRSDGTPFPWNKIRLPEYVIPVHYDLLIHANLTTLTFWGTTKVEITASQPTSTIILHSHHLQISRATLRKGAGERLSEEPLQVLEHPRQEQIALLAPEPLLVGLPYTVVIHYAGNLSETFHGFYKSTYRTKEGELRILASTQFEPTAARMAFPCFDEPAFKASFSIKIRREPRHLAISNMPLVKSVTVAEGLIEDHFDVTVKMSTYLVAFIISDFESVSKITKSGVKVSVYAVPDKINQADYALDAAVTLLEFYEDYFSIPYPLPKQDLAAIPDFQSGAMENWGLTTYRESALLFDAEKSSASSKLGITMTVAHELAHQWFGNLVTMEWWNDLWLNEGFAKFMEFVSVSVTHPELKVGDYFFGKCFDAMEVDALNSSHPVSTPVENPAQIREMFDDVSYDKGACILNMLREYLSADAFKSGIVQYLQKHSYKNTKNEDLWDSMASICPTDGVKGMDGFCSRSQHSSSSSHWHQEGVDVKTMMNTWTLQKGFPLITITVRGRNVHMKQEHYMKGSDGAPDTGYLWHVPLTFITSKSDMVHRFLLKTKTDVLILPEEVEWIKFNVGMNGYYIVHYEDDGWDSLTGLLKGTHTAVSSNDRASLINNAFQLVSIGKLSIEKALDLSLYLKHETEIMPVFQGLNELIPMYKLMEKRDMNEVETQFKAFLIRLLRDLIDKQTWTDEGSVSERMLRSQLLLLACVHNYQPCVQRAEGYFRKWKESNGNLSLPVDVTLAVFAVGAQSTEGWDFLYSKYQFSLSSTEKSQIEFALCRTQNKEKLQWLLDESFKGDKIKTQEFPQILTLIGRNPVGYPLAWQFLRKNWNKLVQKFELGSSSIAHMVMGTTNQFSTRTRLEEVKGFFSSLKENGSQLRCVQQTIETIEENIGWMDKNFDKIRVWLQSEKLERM
# Statin myotox sup: suppressors of simvastatin-induced myotoxicity in C2C12 myotubes. ATP luminescence, 48 h; scaled: DMSO 0, geranylgeraniol control 100. 330,000 tested, 0.78% active. rescue of ATP level, % at 7.49 µM;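 active = mean ATP rescue above about 67%, or every replicate alone reaching that limit, limit read from the data, passing the limit was not always enough; inconclusive = no clear call, values can overlap the other calls; inactive = mean under the limit and some replicate under it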;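 note: myotubes were challenged with 10 µM simvastatin during compound exposure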
# PGC1a acetyl inh: modulators of PGC1a acetylation | 350,000 tested, 0.17% active | U2OS PGC1a acetylation, AlphaScreen anti-acetyl-lysine; with virally co-expressed GCN5 acetyltransferase | inhibition, % at 15.6 µM | AID 651687;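 active = every replicate shows inhibition of at least 40%; inconclusive = mean inhibition at least 40% but some replicate below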;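 note: 0% = neutral control wells and 100% = positive control wells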
# Rtt109 HAT inh: blocks Candida albicans Rtt109/Vps75 acetyltransferase activity; purified Rtt109/Vps75, ThioGlo CoA-SH fluorescence, 4 h; AID 540336; 330,000 tested, 0.16% active; inhibition, % at 34.9 µM; Q5AAJ8;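 active = inhibition of at least 50% in every replicate; inconclusive = best replicate reaches 50% inhibition but some replicates fall short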
# S100A4 MyoIIA: S100A4-myosin IIA interaction inhibition; 360,000 tested, 0.14% active; P26447; inhibition, % at 10.7 µM; S100A4/TAMRA-MyoIIA peptide fluorescence polarization;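 active = mean inhibition of at least 70% across replicates, with every replicate also reaching that level; inconclusive = mean inhibition reaches 70% but some replicates fall short; inactive = mean inhibition below 70%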
#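 Material: human S100A4 monomer with TAMRA-labelled myosin IIA peptide; buffer or medium: HEPES pH 7.2 with CaCl2, KCl, NaCl, DTT, Triton; compound dosing: one concentration per compound; schedule: 5 min incubation before reading; benchmarks: neutral control DMSO, positive control TFP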
# * hit, by the source's call; i = inactive; ? = inconclusive; . = no result shown.
SMILES,ERAP1 inh,Statin myotox sup,PGC1a acetyl inh,Rtt109 HAT inh,S100A4 MyoIIA
O=C(C[C@H]1CC[C@H](NC(=O)c2ccccc2)[C@@H](CO)O1)Nc1ccc(-c2ccccc2)cc1,0,21,5,.,0
CCCSC1=N/C(=C\c2ccsc2)C(=O)S1,.,103*,10,-1,.
Cc1ccc(S(=O)(=O)Nc2ccc3c(c2)C(=O)N([C@@H](C)CO)C[C@@H](C)[C@@H](CN(C)C)O3)cc1,-2,-3,-6,.,1
O=C(NCc1ccco1)C(c1cccs1)N(C(=O)Cc1cccs1)c1ccccc1 (stereo not drawn),.,7,-8,13,.
CC1Cc2ccccc2N1C(=O)c1ccc(N2CCCCC2)c([N+](=O)[O-])c1 (stereo not drawn),-2,.,8,-2,-7
Cn1ncc([N+](=O)[O-])c1C(=O)Nc1ccn(Cc2ccccc2F)n1,0,2,0,4,-4
O=C(Cc1ccccc1)NCC(=O)N/N=C/c1ccc([N+](=O)[O-])s1,0,163*,-9,-1,-2
COc1ccc(NC(=O)Nc2ccc3c(c2)C(=O)N([C@@H](C)CO)C[C@H](C)[C@H](CN(C)C(=O)C2CCCCC2)OCCCC[C@H](C)O3)cc1,1,79*,0,.,4
C[C@@H]1CN([C@@H](C)CO)C(=O)c2cccc(NC(=O)C3CCOCC3)c2O[C@@H]1CN(C)Cc1ccc(C(=O)Nc2ccccc2N)cc1,2,.,3,.,79*
O=c1c2ccccc2c(C=NCc2ccccn2)c(O)n1-c1ccccc1,-2,3,-2,-2,9
CC(C)CC#Cc1ccc2c(c1)O[C@H](CN(C)C(=O)c1ccccn1)[C@H](C)CN([C@H](C)CO)S2(=O)=O,2,-31,-11,.,-10
CC(C)NC(=O)Nc1cccc2c1O[C@H](CN(C)S(=O)(=O)c1ccc(Cl)cc1)[C@H](C)CN([C@H](C)CO)C2=O,-3,0,-1,.,1
CCCCC(=O)Nc1ccc(NC(=O)c2cccs2)cn1,.,.,49*,-6,.
O=C1C(Cl)=C(N2CCCCCC2)C(=O)N1c1ccccc1Cl,2,7,.,-3,2
COc1ccc2c3c(n(C)c2c1)[C@H](CO)NCC31CCN(Cc2cc(-c3ccccc3)on2)CC1,-3,.,69*,.,5
O=C1CNC[C@@H]2[C@H](c3ccc(C4=CCCCC4)cc3)[C@@H](CO)N12,0,.,5,.,9
Cc1ccc2sc(N3CCN(C(=O)c4ccc([N+](=O)[O-])o4)CC3)nc2c1C,-1,85*,0,-2,30
O=C1C=CCCN1C(=O)/C=C/c1cccc(C(F)(F)F)c1,3,.,78*,.,8
CC1CC(=O)c2c(cc3c(-c4c(O)cc(O)c5c(O)c6c(cc45)OC(C)CC6=O)c(O)cc(O)c3c2O)O1 (stereo not drawn),.,-236,63*,3,.
CCCC(=O)C1=C(O)C(C(=O)OC)C(C)(C)CC1=Nc1ccc(OC)cc1 (stereo not drawn),-3,.,46*,8,-1
O=C(C1CCCC1)N1C[C@@H]2[C@H](c3ccccc31)[C@@H](CO)N2C(=O)c1ccccc1F,-1,-2,2,.,115*
COc1cccc(C(C(=O)NC(C)(C)C)N(C(=O)CCC(=O)Nc2cc(C)on2)C(C)C)c1OC (stereo not drawn),.,.,.,-1,.
O=C(c1sc2cc([N+](=O)[O-])ccc2c1Cl)N1CCCCC1,.,1,10,0,.
CCCC#Cc1ccc(CC[C@H]2O[C@H]3CC[C@@H](CO)O[C@H]3C[C@@H]2n2cc(C(C)(C)O)nn2)cc1,4,.,7,.,-3
COC(=O)C(=Cc1ccc(OCc2ccc([N+](=O)[O-])cc2)c(OC)c1)C(=O)OC,.,17,?,11,.
SMILES,ERAP1 inh,Statin myotox sup,PGC1a acetyl inh,Rtt109 HAT inh,S100A4 MyoIIA
CCn1c(=O)c(-c2ccccc2)c(O)c2ccccc21,.,1,-31,9,.
Cc1ccc(S(=O)(=O)Nc2ccc3c(c2)C(=O)N([C@H](C)CO)C[C@@H](C)[C@@H](CN(C)C(=O)Nc2ccc4c(c2)OCO4)O3)cc1,.,-2,-16,.,.
Cc1noc(C)c1NC(=O)N(C)C[C@H]1Oc2ccc(NC(=O)Nc3cccc4ccccc34)cc2C(=O)N([C@@H](C)CO)C[C@@H]1C,0,13,1,.,-2
CC(=O)c1cccc(NC(=O)CN(c2cccc(F)c2)S(C)(=O)=O)c1,.,111*,0,2,.
CC(=O)Cc1cc(O)c2ccccc2c1OC(=O)c1ccc(Br)cc1,6,88*,6,7,-4
C[C@H]1CN([C@@H](C)CO)C(=O)Cc2cc(NC(=O)C3CC3)ccc2O[C@@H]1CN(C)S(=O)(=O)c1ccccc1,-2,-51,1,.,10
CCCNC(=O)Nc1ccc2c(c1)OC[C@H](C)N(C(=O)C1CCCCC1)C[C@H](C)[C@@H](OC)CN(C)C2=O,-1,.,-8,.,5
COCCCn1cnc2c(c1=O)c1nc3ccccc3nc1n2-c1ccccc1,.,127*,0,-34,.
CN(C)CCCNC(=O)C[C@@H]1CC[C@@H]2[C@H](COC[C@@H](O)CN2S(=O)(=O)c2ccc(Cl)cc2)O1,.,-9,2,.,.
CCc1c(C)c2ccc(O)c(CN3CCCC3)c2oc1=O,10,4,5,i,-4
NCC12CC3CC(C1)CC(c1ccc(Cl)cc1)(C3)C2,6,.,.,51*,2
CCOC(=O)CN1C(=O)S/C(=C/c2ccc(OC)c([N+](=O)[O-])c2)C1=O,-2,113*,-3,.,-2
CNC(=O)c1cc(OCC(F)(F)F)ccc1OCC(F)(F)F,.,.,-5,2,-2
O=C(CNS(=O)(=O)c1cccc2nsnc12)NCCc1ccccc1,0,4,8,0,-1
Cc1ccccc1NC(=O)CC1c2ccccc2CC(C)(C)N1C (stereo not drawn),4,.,83*,-3,1
CC(=O)c1cccc(S(=O)(=O)N2CCC(C(=O)O)CC2)c1,.,.,.,58*,7
O=C(O)C[C@H]1C[C@@H]2c3cc(NC(=O)CC4CC4)ccc3O[C@@H]2[C@@H](CO)O1,0,-11,10,.,3
COc1cccc(S(=O)(=O)N(C)C[C@H]2Oc3ncc(Br)cc3C(=O)N([C@H](C)CO)C[C@H]2C)c1,-2,10,10,.,-1
CCOC(=O)/C(CCC[N+](C)(CC)CC)=N\O,111*,.,.,10,-3
